Measured values gathered from unrelated publications.
Compare with care: the assays were run in different laboratories.
SIRT3: NAD-dependent protein deacetylase sirtuin-3, mitochondrial (SIRT3, Homo sapiens, UniProt Q9NTG7)
GABRA1: Gamma-aminobutyric acid receptor subunit alpha-1 (GABRA1, Homo sapiens, UniProt P14867)
PTGS1: Prostaglandin G/H synthase 1 (PTGS1, Ovis aries, UniProt P05979)

CCCCCCCCCCCCNC(=S)NCCCC[C@H](NC(=O)OCc1ccccc1)C(=O)N[C@@H](Cc1c[nH]c2ccccc12)C(=O)N[C@@H](CCCNC(=N)N)C(N)=O
inhibition (SIRT3; enzyme activity, inhibitor; 10 µM): 62%

CN1CC(Oc2cnc(C#N)cc2-c2ccn3nc(NC(=O)C4CC4)cc3c2)C1
inhibition (Transcription initiation factor TFIID subunit 1-like (TAF1L, Homo sapiens, UniProt Q8IZX4); enzyme activity, inhibitor; 1 µM): -5%

CCCCCCCC1CC(=O)c2cc(Cl)cc(Br)c2O1 (stereo not drawn)
inhibition (SIRT3; enzyme activity, inhibitor, fluorescence; 200 µM): 8.3%

O=C(NC1CCC1)[C@H](Cc1c[nH]c2ccccc12)NC(=O)[C@H](CCCCNC(=S)NCc1cc(O)no1)NS(=O)(=O)c1cccc(F)c1
inhibition (SIRT3; enzyme activity, inhibitor; 30 µM): 6%

CCN(Cc1ccccc1C(F)(F)F)C(=O)C1CCN(S(=O)(=O)c2ccc3[nH]ncc3c2)CC1
inhibition (Androgen receptor (Ar, Rattus norvegicus, UniProt P15207); ligand displacement, radioligand; 10 µM): 11%

COc1cc(NC(C)=O)c(Cl)cc1C(=O)Nc1nccs1
inhibition (GABRA1; cell-free assay; 10 µM): -34.8%

CC(=S)NCCCC[C@H](NC(=O)OCc1ccccc1)C(=O)N[C@@H](Cc1c[nH]c2ccccc12)C(=O)N[C@@H](CCC(=O)O)C(N)=O
inhibition (SIRT3; enzyme activity, inhibitor; 10 µM): 9%

O=C(NC1CCC1)[C@H](Cc1c[nH]c2ccccc12)NC(=O)[C@H](CCCCNC(=S)NCc1n[nH]c(=S)o1)NS(=O)(=O)c1cccc(F)c1
inhibition (SIRT3; enzyme activity, inhibitor; 30 µM): 12%

O=C(O)Cc1ccccc1OP(=O)(O)O
inhibition (Signal transducer and activator of transcription 5A, SH2 (Homo sapiens, UniProt P42229); ligand displacement, FP; 100 µM): 40%

CCCCCCCCCCCCNC(=S)NCCCC[C@H](NC(=O)OCc1ccccc1)C(=O)N[C@@H](C)C(=O)N[C@@H](CCCNC(=N)N)C(N)=O
inhibition (SIRT3; enzyme activity, inhibitor; 1 µM): 20%

Cc1ccc(S(=O)(=O)n2cc(CCC3CC(=O)c4cc(Cl)cc(Br)c4O3)c3ccccc32)cc1 (stereo not drawn)
inhibition (SIRT3; enzyme activity, inhibitor, fluorescence; 200 µM): 13%

CCCCCCCCCCCCNC(=S)NCCCC[C@H](NC(=O)OCc1ccccc1)C(=O)N[C@@H](Cc1c[nH]c2ccccc12)C(=O)N[C@@H](CCC(=O)O)C(N)=O
inhibition (SIRT3; enzyme activity, inhibitor; 10 µM): 21%

O=C(Nc1cccc(C(=O)Nc2ccc3[nH]ncc3c2)c1)Nc1ccccc1F
inhibition (BDNF/NT-3 growth factors receptor (NTRK2, Homo sapiens, UniProt Q16620); enzyme activity, inhibitor, FRET; 1 µM): 27.8%

O=c1cc(-c2ccccc2)oc2c(Br)cc(Cl)cc12
inhibition (SIRT3; enzyme activity, inhibitor, fluorescence; 200 µM): 12%

CCCCCCCCCCCCNC(=S)NCCCC[C@H](NC(=O)OCc1ccccc1)C(=O)N[C@@H](Cc1c[nH]c2ccccc12)C(=O)N[C@@H](CCCCNC(=N)N)C(N)=O
inhibition (SIRT3; enzyme activity, inhibitor; 10 µM): 20%

CN1CCN(CCCOc2ccc(=O)n(-c3ccc(Cl)c(Cl)c3)n2)CC1
inhibition (Transient receptor potential cation channel subfamily V member 1 (TRPV1, Homo sapiens, UniProt Q8NER1); ligand displacement; 1 µM): 17.1%

O=c1c(O)c(-c2ccc(O)cc2)oc2cc(O[C@@H]3O[C@H](CO)[C@@H](O)[C@H](O)[C@H]3O)cc(O)c12
inhibition (PTGS1; enzyme activity, inhibitor, absorbance; 50 µM): 58.8%

C[C@@H](NC(=O)[C@H](CCCCNC(=O)C(F)(F)F)NS(C)(=O)=O)C(=O)N[C@@H](CCCNC(=N)N)C(N)=O
inhibition (SIRT3; enzyme activity, inhibitor; 100 µM): 10%

CCCCCC1C=Cc2cc(Cl)cc(Br)c2O1 (stereo not drawn)
inhibition (SIRT3; enzyme activity, inhibitor, fluorescence; 200 µM): 2%

CN(C)C1CCN(CC#Cc2nn(C3CCCC3)c3nc(NCc4ccccc4)ncc23)C1 (stereo not drawn)
inhibition (Ribosomal protein S6 kinase alpha-3 (RPS6KA3, Homo sapiens, UniProt P51812); enzyme activity, inhibitor, FRET; 1 µM): 2%

O=C1CC(CCNC(=S)NCCCC[C@H](NS(=O)(=O)c2cccc(F)c2)C(=O)N[C@@H](Cc2c[nH]c3ccccc23)C(=O)NC2CCC2)=NO1
inhibition (SIRT3; enzyme activity, inhibitor; 10 µM): 40%

Cc1ncc([N+](=O)[O-])n1C(=NO)c1ccccc1C(F)(F)F
inhibition (Fas-activated serine/threonine kinase (Homo sapiens, UniProt Q14296); enzyme activity, inhibitor; 10 µM): 7.77%

O=C(c1ccc(Cl)cc1)N(Cc1ccccc1)C1CCCCC1
inhibition (GABRA1; cell-free assay; 10 µM): -34.8%

C[C@@H]1O[C@@H](O[C@H]2[C@H](Oc3c(-c4ccc(O)cc4)oc4cc(O)cc(O)c4c3=O)O[C@H](CO[C@@H]3O[C@H](CO)[C@@H](O)[C@H](O)[C@H]3O)[C@@H](O)[C@@H]2O)[C@H](O)[C@H](O)[C@H]1O
inhibition (PTGS1; enzyme activity, inhibitor, absorbance; 50 µM): 76.2%

O=C(NC1CCC1)[C@H](Cc1c[nH]c2ccccc12)NC(=O)[C@H](CCCCNC(=S)NCCn1nn[nH]c1=O)NS(=O)(=O)c1cccc(F)c1
inhibition (SIRT3; enzyme activity, inhibitor; 100 µM): 10%

CCCCC[C@H]1CC(=O)c2cc(Cl)cc(Br)c2O1
inhibition (SIRT3; enzyme activity, inhibitor, fluorescence; 200 µM): 3.9%

Oc1cccc(Nc2nc(-c3ccc(F)cc3F)cs2)c1
inhibition (GABRA1; cell-free assay; 10 µM): -27.3%

CCCCCC1CC(=O)c2cc(F)cc(F)c2O1 (stereo not drawn)
inhibition (SIRT3; enzyme activity, inhibitor, fluorescence; 200 µM): 9.6%

CCCCCCCCCCCCNC(=S)NCCCC[C@H](NC(=O)C1CCCCC1)C(=O)N[C@H](C)C(=O)N[C@@H](CCCNC(=N)N)C(N)=O
inhibition (SIRT3; enzyme activity, inhibitor; 10 µM): 41%

CCCCCC1CC(=O)c2cc(Cl)ccc2O1 (stereo not drawn)
inhibition (SIRT3; enzyme activity, inhibitor, fluorescence; 200 µM): 6%

O=c1c(O[C@@H]2O[C@H](CO)[C@@H](O)[C@H](O)[C@H]2O)c(-c2ccc(O)cc2)oc2cc(O[C@@H]3O[C@H](CO)[C@@H](O)[C@H](O)[C@H]3O)cc(O)c12
inhibition (PTGS1; enzyme activity, inhibitor, absorbance; 50 µM): 62.9%

CC(=S)NCCCC[C@H](NC(=O)OCc1ccccc1)C(=O)N[C@@H](Cc1c[nH]c2ccccc12)C(=O)N[C@@H](CCCCN)C(N)=O
inhibition (SIRT3; enzyme activity, inhibitor; 10 µM): 59%

CCCC1CC(=O)c2cc(Cl)cc(Br)c2O1 (stereo not drawn)
inhibition (SIRT3; enzyme activity, inhibitor, fluorescence; 200 µM): 7%
